One block for each compound: values may come before it. Activity calls are given as the source filed them. The rule behind the calls is not given here.
Experiments:
[1] = test system: HEY; assay: Cytotoxicity against human HEY cells after 72 hrs by MTT assay; type: functional, cell-based
Procedure, shortened: (§1)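 Cells were attached overnight, then continuously exposed to drug for 72 h. MTT (0.5 mg/mL final) was added for 4 h at 37 °C, formazan dissolved in DMSO, and A570 read; all in triplicate. IC50 came from log(concentration) vs % cells killed. Media: RPMI-1640 for HT29, HCT116 p53+/+ and p53−/−, and HEY; DMEM for MDA-MB-435 and UMUC3; all with 10% FBS, 37 °C, 5% CO₂.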

[2] = Octanol-water distribution coefficient, log P of the compound; type: physicochemical
[3] = test system: HT-29; assay: Cytotoxicity against human HT-29 cells after 72 hrs by MTT assay; type: functional, cell-based; conditions: HT-29, 72 h; procedure, shortened: as §1
[4] = test system: HCT-116; assay: Cytotoxicity against human HCT116 cells […] after 72 hrs by MTT assay; type: functional, cell-based; conditions: HCT-116, 72 h; procedure, shortened: as §1
[5] = test system: HCT-116; assay: Cytotoxicity against p53 deficient human HCT116 cells […] after 72 hrs by MTT assay; type: functional, cell-based; conditions: HCT-116, 72 h; procedure, shortened: as §1
[6] = test system: MDA-MB-435; assay: Cytotoxicity against human MDA-MB-435 cells after 72 hrs by MTT assay; type: functional, cell-based; conditions: MDA-MB-435, 72 h; procedure, shortened: as §1
[7] = test system: UMUC3; assay: Cytotoxicity against human UM-UC-3 cells after 72 hrs by MTT assay; type: functional, cell-based; conditions: UMUC3, 72 h; procedure, shortened: as §1
[8] = test system: 5637; assay: Cytotoxicity against human 5637 cells after 72 hrs by MTT assay; type: functional, cell-based; conditions: Homo sapiens, 5637, 72 h
[9] = test system: NCI/ADR-RES; assay: Cytotoxicity against human NCI/ADR-RES cells after 72 hrs by MTT assay; type: functional, cell-based
[10] = test system: MDA-MB-435; assay: Cytotoxicity against human MDA-MB-435 cells at 1 uM after 24 hrs using crystal violet staining by colony formation assay; type: functional, cell-based
Procedure, shortened: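 Cells were plated at 1000 per well, attached overnight, and exposed to 1 μM for 24 h. They were then washed and grown in fresh medium for 8–10 days until colonies formed, fixed in 1% glutaraldehyde for 30 min, and stained with 2% crystal violet for 30 min. Vehicle was DMSO.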

SMILES: C#CC(=O)N(c1ccc(-n2cnnn2)c(C)c1)C(C(=O)NC1CCCC1)c1ccccc1 (stereo not drawn)
- IC50 [1]: 1.9 µM
- logP [2]: 3.54
- IC50 [3]: 1.5 µM
- IC50 [4]: 7.2 µM
- IC50 [5]: 5.7 µM
- IC50 [6]: 0.6 µM
- IC50 [7]: 7.8 µM
- IC50 [8]: 0.4 µM
- IC50 [9]: 1 µM
- Activity [10]: Active

SMILES: C#CC(=O)N(c1ccccc1F)C(C(=O)NC1CCCCC1)c1ccccc1F (stereo not drawn)
- IC50 [1]: 5.6 µM
- logP [2]: 4.17
- IC50 [3]: 7.7 µM
- IC50 [4]: 11.9 µM
- IC50 [5]: 10.1 µM
- IC50 [6]: 6.5 µM
- IC50 [7]: > 20 µM
- IC50 [8]: 2.1 µM
- IC50 [9]: 0.4 µM
- Activity [10]: Active

SMILES: C#CC(=O)N(Cc1ccc2c(c1)OCO2)C(C(=O)NCc1ccccc1)c1ccccc1F (stereo not drawn)
- IC50 [1]: > 10 µM
- logP [2]: 3.32
- IC50 [3]: > 10 µM
- IC50 [4]: > 10 µM
- IC50 [5]: > 20 µM
- IC50 [6]: > 10 µM
- IC50 [7]: > 20 µM
- IC50 [8]: 2.8 µM
- IC50 [9]: 1.3 µM
- Activity [10]: Active

SMILES: C#CC(=O)N(Cc1ccco1)C(C(=O)NC1CCCC1)c1ccccc1F (stereo not drawn)
- IC50 [1]: 4.3 µM
- logP [2]: 2.39
- IC50 [3]: > 10 µM
- IC50 [4]: 10.5 µM
- IC50 [5]: 13 µM
- IC50 [6]: 1.7 µM
- IC50 [7]: > 20 µM
- IC50 [8]: 2.9 µM
- IC50 [9]: 1.2 µM
- Activity [10]: Active

SMILES: COc1cccc2c1C(=O)c1c(O)c3c(c(O)c1C2=O)C[C@@](O)(C(=O)CO)C[C@@H]3O[C@H]1C[C@H](N)[C@H](O)[C@H](C)O1 [DOXORUBICIN]
- logP [2]: -0.82
- Activity [10]: Active

SMILES: CC[C@@]1(O)C(=O)OCc2c1cc1n(c2=O)Cc2cc3ccccc3nc2-1 [CAMPTOTHECIN]
- logP [2]: 1.67

Further lines, with some results ahead:

- logP [2]: 2.26
SMILES: C#CC(=O)N(c1ccc(OC)cc1OC)C(C(=O)NC1CCCC1)c1cccs1 (stereo not drawn)
- IC50 [1]: 4.1 µM
- IC50 [3]: 2.3 µM
- IC50 [4]: 6.9 µM
- IC50 [5]: 7 µM
- IC50 [6]: 1.7 µM
- IC50 [7]: > 20 µM
- IC50 [8]: 1.7 µM
- IC50 [9]: 0.4 µM
- Activity [10]: Active

- logP [2]: 2.62
SMILES: C#CC(=O)N(c1ccc2c(c1)OCCO2)C(C(=O)NC1CCCC1)c1ccccc1 (stereo not drawn)
- IC50 [1]: 4.1 µM
- IC50 [3]: 3.2 µM
- IC50 [4]: 17.3 µM
- IC50 [5]: > 20 µM
- IC50 [6]: 1.8 µM
- IC50 [7]: > 20 µM
- IC50 [8]: 1.9 µM
- IC50 [9]: 0.3 µM
- Activity [10]: Active

- logP [2]: 4.38
SMILES: C#CC(=O)N(c1cccc(C(F)(F)F)c1)C(C(=O)NC1CCCC1)c1ccc(F)cc1 (stereo not drawn)
- IC50 [1]: 2.4 µM
- IC50 [3]: 4.8 µM
- IC50 [4]: 7.5 µM
- IC50 [5]: 6.9 µM
- IC50 [6]: 5.2 µM
- IC50 [7]: 8 µM
- IC50 [8]: 0.5 µM
- IC50 [9]: 0.4 µM
- Activity [10]: Active

- logP [2]: 2.26
SMILES: C#CC(=O)N(c1cc(OC)ccc1OC)C(C(=O)NC1CCCC1)c1cccs1 (stereo not drawn)
- IC50 [1]: 1.5 µM
- IC50 [3]: 1.6 µM
- IC50 [4]: 5.7 µM
- IC50 [5]: 4.7 µM
- IC50 [6]: 0.5 µM
- IC50 [7]: 5.7 µM
- IC50 [8]: 0.3 µM
- IC50 [9]: 0.3 µM
- Activity [10]: Active

- logP [2]: 4.11
SMILES: C#CC(=O)N(c1ccc2ccccc2c1)C(C(=O)NC1CCCC1)c1ccccc1 (stereo not drawn)
- IC50 [1]: 1.7 µM
- IC50 [3]: 4.9 µM
- IC50 [4]: 6.8 µM
- IC50 [5]: 7.4 µM
- IC50 [6]: 7.3 µM
- IC50 [7]: > 20 µM
- IC50 [8]: 0.5 µM
- IC50 [9]: 0.3 µM
- Activity [10]: Active

- logP [2]: 2.33
SMILES: C#CC(=O)N(c1cc(OC)cc(OC)c1)C(C(=O)NC1CCCC1)c1ccc(OC)cc1 (stereo not drawn)
- IC50 [1]: 2.3 µM
- IC50 [3]: 2.1 µM
- IC50 [4]: 15 µM
- IC50 [5]: > 20 µM
- IC50 [6]: 2.4 µM
- IC50 [7]: > 20 µM
- IC50 [8]: 1.9 µM
- IC50 [9]: 0.3 µM
- Activity [10]: Active

- logP [2]: 2.26
SMILES: C#CC(=O)N(c1ccc(OC)c(OC)c1)C(C(=O)NC1CCCC1)c1cccs1 (stereo not drawn)
- IC50 [1]: 3.4 µM
- IC50 [3]: 5.5 µM
- IC50 [4]: 7.7 µM
- IC50 [5]: 9.6 µM
- IC50 [6]: 2 µM
- IC50 [7]: > 20 µM
- IC50 [8]: 2 µM
- IC50 [9]: 0.9 µM
- Activity [10]: Active
